# Measurements from different studies.
# Each line is one published result; the experiments were not run side by side.
# Technique: competition with immobilised ligand
# RPS6KA1 N-terminal kinase domain: Ribosomal protein S6 kinase alpha-1, N-terminal kinase domain (RPS6KA1, Homo sapiens, UniProt Q15418)
# RPS6KA1 C-terminal kinase domain: Ribosomal protein S6 kinase alpha-1, C-terminal kinase domain (RPS6KA1, Homo sapiens, UniProt Q15418)
Compound,target,assay,conditions,remaining binding [%]
CCN1CCN(Cc2ccc(C(=O)Nc3ccc(C)c(Oc4ccc5c(c4)CC(=O)N5)c3)cc2C(F)(F)F)CC1,RPS6KA1 N-terminal kinase domain,binding,1 µM,91
O=C(c1ccc(Nc2ncc(Cl)c(-c3ccc(Cl)s3)n2)cc1)N1CCC(N2CCCC2)CC1,RPS6KA1 N-terminal kinase domain,binding,1 µM,53
COc1ncc2cc3ccccc3nc2c1C#N,RPS6KA1 N-terminal kinase domain,cell-free assay,5 µM,91
O=C(NCCCC1CCCCC1)c1ccc(CNC(=O)c2cnn(-c3ccccc3)c2C(F)(F)F)cc1,RPS6KA1 N-terminal kinase domain,cell-free assay,0.1 µM,100
CNC(=O)[C@@H]1CC[C@@H](n2c(-c3ccc4cnccc4c3)nc3ccc(C(=O)NCc4cccc(C(N)=O)c4)cc32)C1,RPS6KA1 C-terminal kinase domain,binding,1 µM,100
O=C(NCCCN1CCOCC1)c1ccc(Nc2nccc(-c3cc4ccccc4s3)n2)cc1,RPS6KA1 N-terminal kinase domain,binding,1 µM,87
O=C(Nc1cccnn1)N1CC(C/C=C/c2cncc(Oc3ccc(C(F)(F)F)cn3)n2)C1,RPS6KA1 C-terminal kinase domain,cell-free assay,1 µM,92
O=C(NCCCN1CCOCC1)c1ccc(Nc2ncc(Cl)c(-c3ccc(Cl)s3)n2)cc1,RPS6KA1 C-terminal kinase domain,binding,1 µM,72
CCS(=O)(=O)c1cc2cc(C[C@@](O)(CC(C)(C)c3ccc(F)cc3C(N)=O)C(F)(F)F)[nH]c2cn1,RPS6KA1 N-terminal kinase domain,cell-free assay,1 µM,100
N[C@@H]1CCN(c2nccc(-c3cnn4ncccc34)n2)C1,RPS6KA1 N-terminal kinase domain,binding,1 µM,100
CO[C@@H](C)c1c(Nc2ccc([C@@H](N(C)C(=O)C3CCS(=O)(=O)CC3)C(F)(F)F)cc2)cnc2cc(Cl)nn12,RPS6KA1 C-terminal kinase domain,cell-free assay,1 µM,99
FC(F)(F)Oc1cccc(-c2cnc3ccc(-c4ccncc4)nn23)c1,RPS6KA1 N-terminal kinase domain,binding,5 µM,63
CN(c1nccc(-c2cnn3ncccc23)n1)C1CC1,RPS6KA1 C-terminal kinase domain,binding,1 µM,100
Cc1cnc(Nc2ccc(C(=O)N3CCC(N4CCCC4)CC3)cc2)nc1-c1cc2ccccc2s1,RPS6KA1 C-terminal kinase domain,binding,1 µM,74
CN(C)c1ncnc(-c2ccc3nc(Nc4cc(CN5CCN(C(=O)CC(F)(F)F)CC5)ccn4)[nH]c3c2)c1Cl,RPS6KA1 C-terminal kinase domain,cell-free assay,1 µM,98
O=C(c1ccc(Nc2nccc(-c3cc4ccccc4s3)n2)cc1)N1CCC(N2CCCC2)CC1,RPS6KA1 N-terminal kinase domain,binding,1 µM,100
c1cncc(-c2cccc(Nc3nccc(NC4CCCCC4)n3)c2)c1,RPS6KA1 C-terminal kinase domain,binding,10 µM,99
O=C(c1ccc(Nc2ncc(Cl)c(-c3cc4ccccc4s3)n2)cc1)N1CCC(N2CCCC2)CC1,RPS6KA1 N-terminal kinase domain,binding,1 µM,63
COc1cnc(Nc2cccc(S(N)(=O)=O)c2)nc1N1CCN(c2ccccc2)C(=O)C1,RPS6KA1 C-terminal kinase domain,binding,1 µM,92
Nc1ncc2c(n1)-c1c([nH]c3ccc(C#CC4CC4)cc13)CCCC2,RPS6KA1 N-terminal kinase domain,binding,1 µM,90
CN(CCCC(F)(F)F)c1nccc(-c2cnn3ncccc23)n1,RPS6KA1 N-terminal kinase domain,binding,1 µM,100
C[C@@H](c1ccc(-n2cnc3c(N)ncnc32)cc1)N1CCc2nn(C)c(Cc3ccccc3)c2C1=O,RPS6KA1 N-terminal kinase domain,binding,0.1 µM,96
C[C@H]1CCN(c2nccc(-c3cnn4ncccc34)n2)C1,RPS6KA1 N-terminal kinase domain,binding,1 µM,94
O=C(NCc1ncc(C(F)(F)F)cc1Cl)c1ccc2c(c1)C1(CCS(=O)(=O)CC1)[C@H](C1CC1)N2S(=O)(=O)c1ccc(F)cc1,RPS6KA1 C-terminal kinase domain,cell-free assay,1 µM,99
COc1cnc(Nc2cccc(S(N)(=O)=O)c2)nc1N1CCN(c2ccccc2)CC1,RPS6KA1 N-terminal kinase domain,binding,1 µM,100
CC(=O)c1c(NS(C)(=O)=O)c2cc(-c3ccc(Cl)cc3)c(-c3ccc(Cl)cc3Cl)nc2n(C)c1=O,RPS6KA1 C-terminal kinase domain,cell-free assay,1 µM,88
O=C(NCC1CCOCC1)c1n[nH]cc1NC(=O)c1c(F)cccc1F,RPS6KA1 N-terminal kinase domain,binding,1 µM,93
C=CC(=O)N1CCC(C(=O)NCC(=O)N2CCN(c3nc(-c4cnc(N)nc4C(F)F)nc(N4CCOCC4)n3)CC2)CC1,RPS6KA1 C-terminal kinase domain,binding,1 µM,100
CN(C)c1ncc(F)c(-c2cnn3ncccc23)n1,RPS6KA1 N-terminal kinase domain,binding,1 µM,100
CS(=O)(=O)NCC[C@H](NC(=O)c1cncc2c1cnn2-c1ccc(F)cc1)c1ccnc(S(C)(=O)=O)c1,RPS6KA1 N-terminal kinase domain,cell-free assay,1 µM,100
COc1ccnn2ncc(-c3ccnc(N(C)C)n3)c12,RPS6KA1 N-terminal kinase domain,binding,1 µM,100
O=C(Nc1c[nH]nc1C(=O)NC1CCNCC1)c1cc(F)cc(F)c1,RPS6KA1 N-terminal kinase domain,binding,1 µM,100
